The results in this text go back to the RNAGym collection of RNA variant scans (doi:10.1126/science.aae0568).

The labels stand for the following.
B1: tRNA (parent)
chain: GUUCCGUUGGCGUAAUGGUAACGCGUCUCCCUCCUAAGGAGAAGACUGCGGGUUCGAGUCCCGUACGGAACG

This sample holds only a part of the variants without activity. Bounds are passed on as bounds.

In the data set the parent is B1. As to the kind of experiment: yeast fitness relative to wild type (ratio to wild type); higher = fitter; tRNA-Arg(CCU), competitive growth, 37 C, YPD. The gist of the method:
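A pool of Saccharomyces cerevisiae strains, each with a tRNA-Arg(CCU) gene variant at the native genomic locus, was competed in YPD at 37°C for 24 hours across six parallel replicates. The variants had been chemically synthesised at a 3% per-site mutation rate over 69 sites, and gene amplicons before and after competition were read by 100-nucleotide paired-end sequencing. Darwinian fitness relative to wild type rested on changes in genotype frequencies. Genotypes required ≥ 100 starting reads, and estimates < 0.5 were set to 0.5.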
C4G G18C C30A: the yeast fitness is at most 0.5.
For the variant C4G U8C A21G, the yeast fitness was determined as 0.605.
Then C4G U8C U28G C49A C62G, with at most 0.5; and C4G G48A C49U G50A G51C U64A A70C, with at most 0.5; and C4G U13C A40U A42C C66U, with at most 0.5.
In the case of C4G G50C C61U, the yeast fitness came out at 0.52.
Take C4G G58A U64A: the yeast fitness was at most 0.5.
Next, C4G G6C U8G G17A G23A A45G A70C: at most 0.5.
On to C4G G9C C22A, for which the yeast fitness is at most 0.5.
With C4G G6C A36C C62G C66A, the yeast fitness was at most 0.5.
C4G C33U A43C: the yeast fitness was at most 0.5.
On to C4G U7G G12C A20U, for which the yeast fitness is at most 0.5.
In the case of C4G U19C U47A C49U G68C, the yeast fitness was at most 0.5.
Next, C4G G10A C29U C46G: at most 0.5; C4G C34U C55A G68C: at most 0.5.
For the variant C4G U16C C31U, the yeast fitness is 0.554.
With C4G U19C A43G A45C C46U, the yeast fitness is at most 0.5.
As for C4G U19C G51A A65G, the yeast fitness is at most 0.5.
In the case of C4G G18C C33G G41A C55G, the yeast fitness is at most 0.5.
For C4G G23A C24A C31A A36G, the yeast fitness was at most 0.5.
On to C4G G10C U26C C27G A37G G39A, for which the yeast fitness is at most 0.5.
Next, C4G G6C C29G G63C: at most 0.5; C4G U7A U26A A40C A42G G58C: at most 0.5.
With C4G C60G C61U, the yeast fitness is at most 0.5.
Turning to C4G U8G G9A C11U C34G C61A, the yeast fitness is at most 0.5.
Take C4G G23C A45U: the yeast fitness was at most 0.5.
Next, C4G C46U G48A: 1.04.
Turning to C4G U16C U19C U32A C46U G63C, the yeast fitness is at most 0.5.
Next, C4G U32A C34G G41C: at most 0.5; C4G G25C C30G: 0.622; C4G U7G G12C A20U U32A: at most 0.5.
Regarding C4G U7G G9A A20G C22A G41A A69C, the yeast fitness was at most 0.5.
On to C4G G17A C30U, for which the yeast fitness was at most 0.5.
In the case of C4G U8C U47A, the yeast fitness was at most 0.5.
C4G U13A U54C: the yeast fitness worked out at 0.548.
On to C4G U19A A37U A42G, for which the yeast fitness worked out at 0.55.
C4G U7G C34A: the yeast fitness was at most 0.5.
Then C4G G10U A20U C34G A37G C66U, with at most 0.5; and C4G G9C A42U C55G, with at most 0.5.
Then C4G G17A U26C A40G A70C, with 0.793.
Then C4G G17A U28A C31G A57G C62U, with at most 0.5.
C4G U28C A69U: the yeast fitness came to 0.568.
Turning to C4G G23C G52A U54C, the yeast fitness was at most 0.5.
Then C4G U7A C31G U59A, with at most 0.5; and C4G U16C C31U A70C, with at most 0.5.
In the case of C4G C46G A69U, the yeast fitness amounted to 0.721.
Then C4G G18C A70C, with 0.508; and C4G U19A G44C, with 0.535; and C4G G12A U19C C29G A57G C61A A65C C66U, with 0.634.
On to C4G G51C, for which the yeast fitness was 0.647.
With C4G U8C C11G C46U, the yeast fitness was at most 0.5.
As to C4G U13C A70G, the yeast fitness is 0.618.
As to C4G U19C, the yeast fitness came to 0.99.
For C4G U7C C22U U35G C61A, the yeast fitness was at most 0.5.
Next, C4G U16C C27G A40G G48A C55A A57C: at most 0.5; C4G G39A A65C: at most 0.5.
C4G G39A A65U: the yeast fitness amounted to 0.576.
In the case of C4G G25A, the yeast fitness was 0.894.
Turning to C4G G6A A69U, the yeast fitness was determined as 0.667.
Then C4G U7G G12C A20U U28G, with at most 0.5.
Then C4G U28A C33G, with at most 0.5; and C4G C62A C66U, with 0.704.
On to C4G U7C U13G, for which the yeast fitness turned out to be 0.537.
On to C4G G18C G63A, for which the yeast fitness was at most 0.5.
With C4G C46U G67C, the yeast fitness was found to be 0.597.
Take C4G C34U C49A G68C: the yeast fitness was at most 0.5.
C4G U16C A45G: the yeast fitness amounted to 0.597.
Next, C4G C55A A57U: at most 0.5; C4G G9C C22A A70C: at most 0.5.
For the variant C4G G6A G23A A43G C55U, the yeast fitness is at most 0.5.
C4G G17U G23A C55A C61A: the yeast fitness is at most 0.5.
Regarding C4G U16C G44A G48A G50C A57U, the yeast fitness was at most 0.5.
Consider C4G C49G U64G A65G A70U, for which the yeast fitness is at most 0.5.
On to C4G G18C, for which the yeast fitness was determined as 0.599.
Consider C4G G6A G10C U19A C24G A43G C61G A70U, for which the yeast fitness was at most 0.5.
With C4G C34A, the yeast fitness worked out at 0.762.
C4G G17A: the yeast fitness amounted to 0.724.
C4G G9C C22A G67A: the yeast fitness was at most 0.5.
Then C4G G23A C29G A37C C60G, with 0.808; and C4G U16C C27G A40G G48A A57C C62U, with 0.537; and C4G G23C C61U, with at most 0.5.
C4G G44A A45C: the yeast fitness was at most 0.5.
For C4G U28C, the yeast fitness amounted to 0.77.
